ChEMBL document CHEMBL5678798 (Clin Cancer Res, 2009)

Legend:
[1] = target: Receptor tyrosine-protein kinase erbB-4 (Homo sapiens, UniProt Q15303); test: Inhibition of ErbB4 (unknown origin)
[2] = target: Insulin receptor-related protein (Homo sapiens, UniProt P14616); test: Inhibition of N-terminal 6His-tagged recombinant human IRR (944 to 1266 residues) expressed in baculovirus infected Sf21 cells by filter binding assay
[3] = target: Inhibitor of nuclear factor kappa-B kinase subunit beta (Homo sapiens, UniProt O14920); test: Inhibition of IKK2 (unknown origin)
[4] = Cytotoxicity against human PREC cells assessed as reduction in cell viability after 72 hrs by CellTiter-Glo assay; type: toxicity, cell-based
How it was run: (§1)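 Cells seeded in 96-well plates, left overnight at 37°C, then exposed to a range of test concentrations for 72 h. Viability read by CellTiter-Glo luminescence; IC50 from four-parameter curve fit. Lines kept at 37°C, 5% CO2, in recommended growth medium.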

[5] = Toxicity in nu/nu CD-1 mouse xenografted with human COLO 205 cells assessed as reduction in body weight at 30 mg/kg, po for 21 days relative to control; parameters: scale not given: the % may be the effect or the level left; conditions: in vivo, 504 h
Aurora kinase A = Aurora kinase A (Homo sapiens, UniProt O14965); test: Inhibition of N-terminal 6His-tagged recombinant full-length human Aurora-A expressed in Sf21 cells by filter binding assay
NCI-H929 = test: Induction of cell cycle arrest in human NCI-H929 cells assessed as cells accumulation at G1 phase at 1 umol/L incubated for 48 hrs by propidium iodide staining based flow cytometric analysis (reference value: 42%); type: functional; conditions: dose 1 µmol/L, at 1 µM
How it was run: (§2)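 COLO 205, MCF-7 or NCI-H929 cells seeded in 96-well plates overnight at 37°C, then exposed to DMSO or increasing compound concentrations for 24 or 48 h. Fixed and stained with propidium iodide (Vindelov method), then analysed by flow cytometry for sub-G1, G1, S and G2-M fractions. Experiment repeated twice.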

[6] = target: Serine/threonine-protein kinase tousled-like 2 (Homo sapiens) (UniProt Q86UE8); test: Inhibition of N-terminal 6His-tagged recombinant human TLK2 (388 to end residues) expressed in baculovirus infected Sf21 cells at 0.3 uM by filter binding assay relative to control
How it was run: (§3)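 Outsourced single-concentration screen in a commercial panel of 233 protein kinases, run as radiometric filter-binding activity assays. Test agent was tested at 0.3 or 3 µmol/L, as given in each line, from a 10 mmol/L DMSO stock. Activity is expressed as percent inhibition relative to control.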

[7] = target: Mitogen-activated protein kinase 11 (Homo sapiens) (UniProt Q15759); test: Inhibition of N-terminal GST fusion protein corresponding to full-length human SAPK2b expressed in Escherichia coli at 3 uM by filter binding assay relative to control; how it was run: as §3
[8] = target: Phosphatidylinositol 4,5-bisphosphate 3-kinase catalytic subunit delta isoform (Homo sapiens, UniProt O00329); test: Inhibition of PI3Kdelta (unknown origin)
[9] = target: Ephrin type-A receptor 1 (Homo sapiens) (UniProt P21709); test: Inhibition of N-terminal 6His-tagged recombinant human EphA1 (568 to end residues) expressed in baculovirus infected Sf21 cells at 3 uM by filter binding assay relative to control; how it was run: as §3
EJM = test: Antiproliferative activity against human EJM cells assessed as reduction in cell viability after 72 hrs by CellTiter-Glo assay; type: functional, cell-based; how it was run: as §1
[10] = target: Tyrosine-protein kinase Yes (Homo sapiens) (UniProt P07947); test: Inhibition of N-terminal His6 tagged recombinant full-length human Yes expressed in baculovirus infected Sf21 cells at 0.3 uM by filter binding assay relative to control; how it was run: as §3
COLO 205 = test: In vivo inhibition of IGF1R in human COLO 205 cells xenografted in IGF1-stimulated po dosed nu/nu CD-1 mouse assessed as reduction in IGF1R phosphorylation pretreated for 4 hrs followed by IGF1 stimulation and measured after 15 min by radioimmunoprecipitation assay; type: functional, organism-based; conditions: dose 1-60 mg/kg, time 4.17 hrs, in the assay text read “measured after 10 min” for “measured after 15 min”
How it was run: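 Female nu/nu CD-1 mice, three per group, bearing ~500 mm3 tumors, given one oral dose of compound or vehicle. At 4 h, 10 µg hIGF-I i.v. via tail vein; saline controls. Tumor and blood taken 10 min later. Tumor lysates in RIPA captured on anti-IGF-IR plates and probed with europium anti-phosphotyrosine. Phospho/total IGF-IR expressed as % of ligand-stimulated control. Blood levels by LC-MS/MS.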

HN5 = test: Antiproliferative activity against human HN5 cells assessed as reduction in cell viability after 72 hrs by CellTiter-Glo assay; type: functional, cell-based; conditions: HN5, 72 h; how it was run: as §1
MCF7 = test: Induction of cell cycle arrest in human MCF7 cells assessed as cells accumulation at G2 phase at 1 umol/L incubated for 48 hrs by propidium iodide staining based flow cytometric analysis (reference value: 17%); type: functional; conditions: dose 1 µmol/L, at 1 µM; how it was run: as §2
[11] = target: Discoidin domain-containing receptor 2 (Homo sapiens) (UniProt Q16832); test: Inhibition of N-terminal His6-tagged recombinant human DDR2 (467 to end residues) expressed in baculovirus infected Sf21 cells at 3 uM by filter binding assay relative to control
[12] = target: Serine/threonine-protein kinase Nek11 (Homo sapiens) (UniProt Q8NG66); test: Inhibition of 6His-tagged recombinant human full-length NEK11 expressed in baculovirus infected Sf21 cells at 0.3 uM by filter binding assay relative to control
How it was run: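 KinaseProfiler panel of 233 kinases: radiometric filter-binding activity assays with compound at 0.3 or 3 µmol/L. Read-out is percent inhibition.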

[13] = target: Serine/threonine-protein kinase Sgk2 (Homo sapiens) (UniProt Q9HBY8); test: Inhibition of human SGK2 at 3 uM by filter binding assay relative to control
[14] = Inhibition of recombinant mouse N-terminal 6His-tagged full length P110alpha/full length mouse […] expressed in baculovirus infected Sf21 cells at 0.3 uM by filter binding assay relative to control; conditions: condition cancer
[15] = target: Phosphatidylinositol 4,5-bisphosphate 3-kinase catalytic subunit beta isoform (Homo sapiens, UniProt P42338); test: Inhibition of PI3Kbeta (unknown origin)
[16] = target: Dual specificity protein kinase CLK2 (Homo sapiens) (UniProt P49760); test: Inhibition of N-terminal GST-tagged recombinant human CLK2 (138 to end residues) expressed in baculovirus infected Sf21 cells at 0.3 uM by filter binding assay relative to control; how it was run: as §3
[17] = target: Mitogen-activated protein kinase 8 (Homo sapiens, UniProt P45983); test: Inhibition of JNK1 (unknown origin)
[18] = target: Tyrosine-protein kinase FRK (Homo sapiens, UniProt P42685); test: Inhibition of N-terminal 6His-tagged recombinant human PTK5 (218 to end residues) expressed in baculovirus infected Sf21 cells by filter binding assay
LNCaP = test: Antiproliferative activity against human LNCaP cells assessed as reduction in cell viability after 72 hrs by CellTiter-Glo assay; type: functional, cell-based; how it was run: as §1
[19] = target: Tyrosine-protein kinase Lyn (Homo sapiens) (UniProt P07948); test: Inhibition of N-terminal His6-tagged recombinant full-length human Lyn expressed in Sf21 cells at 3 uM by filter binding assay relative to control; how it was run: as §3
Chain of Tyrosine-protein kinase Lyn (Homo sapiens) (P07948 2-512 limits assumed): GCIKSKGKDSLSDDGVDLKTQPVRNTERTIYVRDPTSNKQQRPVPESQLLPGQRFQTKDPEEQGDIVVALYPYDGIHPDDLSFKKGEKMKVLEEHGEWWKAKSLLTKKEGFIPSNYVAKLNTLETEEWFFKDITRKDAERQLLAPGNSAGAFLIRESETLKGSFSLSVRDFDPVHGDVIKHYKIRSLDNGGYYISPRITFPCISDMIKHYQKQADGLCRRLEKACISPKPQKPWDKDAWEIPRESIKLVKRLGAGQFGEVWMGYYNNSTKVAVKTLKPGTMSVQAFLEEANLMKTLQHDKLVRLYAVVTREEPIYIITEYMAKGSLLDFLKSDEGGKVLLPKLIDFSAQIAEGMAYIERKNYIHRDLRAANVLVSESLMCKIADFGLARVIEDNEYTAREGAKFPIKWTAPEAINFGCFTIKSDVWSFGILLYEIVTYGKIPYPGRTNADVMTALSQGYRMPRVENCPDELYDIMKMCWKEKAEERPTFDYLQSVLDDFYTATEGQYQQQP

Chain of Tyrosine-protein kinase FRK (P42685 whole entry): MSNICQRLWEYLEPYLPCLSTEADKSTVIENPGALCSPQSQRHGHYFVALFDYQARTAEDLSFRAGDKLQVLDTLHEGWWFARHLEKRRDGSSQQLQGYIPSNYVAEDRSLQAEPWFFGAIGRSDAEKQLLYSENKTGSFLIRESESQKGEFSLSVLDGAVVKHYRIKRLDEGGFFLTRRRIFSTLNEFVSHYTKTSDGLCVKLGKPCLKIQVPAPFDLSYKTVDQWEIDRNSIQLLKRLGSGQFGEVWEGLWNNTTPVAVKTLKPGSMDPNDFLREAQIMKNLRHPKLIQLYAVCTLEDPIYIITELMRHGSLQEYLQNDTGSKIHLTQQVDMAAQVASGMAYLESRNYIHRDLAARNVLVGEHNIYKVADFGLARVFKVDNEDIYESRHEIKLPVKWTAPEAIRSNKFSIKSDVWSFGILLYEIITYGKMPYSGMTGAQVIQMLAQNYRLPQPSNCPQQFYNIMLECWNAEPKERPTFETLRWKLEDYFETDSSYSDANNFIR
Chain of Phosphatidylinositol 4,5-bisphosphate 3-kinase catalytic subunit delta isoform (O00329 whole entry, canonical isoform): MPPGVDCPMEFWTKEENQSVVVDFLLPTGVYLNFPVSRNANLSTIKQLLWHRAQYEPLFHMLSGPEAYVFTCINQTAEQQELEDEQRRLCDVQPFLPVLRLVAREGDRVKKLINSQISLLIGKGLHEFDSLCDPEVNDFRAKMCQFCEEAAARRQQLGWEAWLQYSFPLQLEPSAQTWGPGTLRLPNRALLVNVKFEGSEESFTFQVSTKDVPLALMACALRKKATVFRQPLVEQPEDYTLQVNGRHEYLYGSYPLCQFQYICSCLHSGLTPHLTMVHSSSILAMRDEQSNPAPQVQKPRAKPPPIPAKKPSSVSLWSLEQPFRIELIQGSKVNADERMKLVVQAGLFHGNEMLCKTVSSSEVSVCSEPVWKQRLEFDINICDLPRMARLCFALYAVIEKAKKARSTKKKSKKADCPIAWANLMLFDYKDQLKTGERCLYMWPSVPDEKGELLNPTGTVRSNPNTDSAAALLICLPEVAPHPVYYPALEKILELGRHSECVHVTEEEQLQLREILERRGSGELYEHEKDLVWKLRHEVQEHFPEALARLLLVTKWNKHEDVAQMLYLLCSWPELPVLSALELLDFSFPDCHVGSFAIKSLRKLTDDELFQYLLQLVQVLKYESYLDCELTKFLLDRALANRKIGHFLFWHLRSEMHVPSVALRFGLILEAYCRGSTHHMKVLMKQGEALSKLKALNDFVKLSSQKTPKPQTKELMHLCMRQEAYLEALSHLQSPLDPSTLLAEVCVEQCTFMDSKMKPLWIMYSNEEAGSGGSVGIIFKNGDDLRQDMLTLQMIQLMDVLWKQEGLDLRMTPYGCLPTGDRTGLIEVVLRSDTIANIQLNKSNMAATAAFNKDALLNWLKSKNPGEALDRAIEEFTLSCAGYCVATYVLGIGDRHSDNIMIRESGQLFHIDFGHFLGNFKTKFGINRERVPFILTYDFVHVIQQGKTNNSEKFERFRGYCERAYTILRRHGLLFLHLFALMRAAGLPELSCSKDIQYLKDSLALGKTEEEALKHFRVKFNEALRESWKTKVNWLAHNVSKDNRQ
Chain of Inhibitor of nuclear factor kappa-B kinase subunit beta (O14920 whole entry): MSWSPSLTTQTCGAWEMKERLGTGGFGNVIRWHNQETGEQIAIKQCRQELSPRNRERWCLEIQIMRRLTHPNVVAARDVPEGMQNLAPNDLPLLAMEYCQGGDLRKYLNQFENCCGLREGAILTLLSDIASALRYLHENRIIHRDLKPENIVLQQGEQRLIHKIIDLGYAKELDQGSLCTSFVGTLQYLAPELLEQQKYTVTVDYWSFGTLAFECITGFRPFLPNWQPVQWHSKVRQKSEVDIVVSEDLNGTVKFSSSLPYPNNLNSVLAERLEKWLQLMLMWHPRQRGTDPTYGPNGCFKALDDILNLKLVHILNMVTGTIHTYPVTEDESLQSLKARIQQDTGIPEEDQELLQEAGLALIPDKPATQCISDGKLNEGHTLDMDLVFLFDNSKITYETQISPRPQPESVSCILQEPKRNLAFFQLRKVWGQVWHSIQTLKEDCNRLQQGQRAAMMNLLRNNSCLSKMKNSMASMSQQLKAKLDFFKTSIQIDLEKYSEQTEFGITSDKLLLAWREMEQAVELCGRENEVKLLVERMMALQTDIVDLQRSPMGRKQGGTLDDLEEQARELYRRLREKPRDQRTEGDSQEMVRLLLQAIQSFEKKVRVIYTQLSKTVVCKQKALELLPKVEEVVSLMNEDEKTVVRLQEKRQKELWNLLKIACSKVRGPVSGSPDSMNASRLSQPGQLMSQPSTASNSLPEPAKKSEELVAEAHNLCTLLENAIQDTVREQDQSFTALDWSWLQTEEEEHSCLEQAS
Chain of Mitogen-activated protein kinase 11 (Homo sapiens) (Q15759 whole entry, the tested form may be a part, canonical isoform): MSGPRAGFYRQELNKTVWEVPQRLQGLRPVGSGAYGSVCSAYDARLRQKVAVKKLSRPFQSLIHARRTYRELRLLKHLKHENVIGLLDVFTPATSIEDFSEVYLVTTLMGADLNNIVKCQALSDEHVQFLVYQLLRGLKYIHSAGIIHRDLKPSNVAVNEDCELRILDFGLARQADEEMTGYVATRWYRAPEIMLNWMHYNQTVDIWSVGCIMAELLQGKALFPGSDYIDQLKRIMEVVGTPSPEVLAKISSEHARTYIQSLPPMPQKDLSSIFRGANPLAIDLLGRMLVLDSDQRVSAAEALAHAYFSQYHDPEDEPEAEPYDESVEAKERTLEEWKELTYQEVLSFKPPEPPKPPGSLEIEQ
Chain of Discoidin domain-containing receptor 2 (Homo sapiens) (Q16832 whole entry, the tested form may be a part): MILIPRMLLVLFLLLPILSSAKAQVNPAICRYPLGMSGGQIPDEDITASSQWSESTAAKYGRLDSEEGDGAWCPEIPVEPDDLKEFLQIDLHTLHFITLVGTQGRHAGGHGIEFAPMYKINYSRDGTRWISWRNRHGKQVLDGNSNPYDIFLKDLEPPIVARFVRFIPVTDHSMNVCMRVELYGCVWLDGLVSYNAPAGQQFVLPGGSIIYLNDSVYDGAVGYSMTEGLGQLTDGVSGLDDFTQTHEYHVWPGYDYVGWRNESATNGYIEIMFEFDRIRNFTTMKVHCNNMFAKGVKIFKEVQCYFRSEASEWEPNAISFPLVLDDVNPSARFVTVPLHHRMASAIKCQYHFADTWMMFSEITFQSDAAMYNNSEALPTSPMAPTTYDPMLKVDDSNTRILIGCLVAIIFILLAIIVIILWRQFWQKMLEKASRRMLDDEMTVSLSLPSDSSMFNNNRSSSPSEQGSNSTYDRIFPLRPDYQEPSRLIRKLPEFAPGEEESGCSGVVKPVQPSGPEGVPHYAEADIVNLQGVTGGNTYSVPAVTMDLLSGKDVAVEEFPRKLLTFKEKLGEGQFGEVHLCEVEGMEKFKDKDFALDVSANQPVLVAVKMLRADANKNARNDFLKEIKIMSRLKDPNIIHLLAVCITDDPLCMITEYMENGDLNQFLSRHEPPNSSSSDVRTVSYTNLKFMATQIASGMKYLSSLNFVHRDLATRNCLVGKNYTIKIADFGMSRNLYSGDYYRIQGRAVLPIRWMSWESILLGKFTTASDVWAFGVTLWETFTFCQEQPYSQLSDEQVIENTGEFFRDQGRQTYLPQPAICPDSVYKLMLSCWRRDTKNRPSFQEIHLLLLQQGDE
Chain of Mitogen-activated protein kinase 8 (P45983 whole entry): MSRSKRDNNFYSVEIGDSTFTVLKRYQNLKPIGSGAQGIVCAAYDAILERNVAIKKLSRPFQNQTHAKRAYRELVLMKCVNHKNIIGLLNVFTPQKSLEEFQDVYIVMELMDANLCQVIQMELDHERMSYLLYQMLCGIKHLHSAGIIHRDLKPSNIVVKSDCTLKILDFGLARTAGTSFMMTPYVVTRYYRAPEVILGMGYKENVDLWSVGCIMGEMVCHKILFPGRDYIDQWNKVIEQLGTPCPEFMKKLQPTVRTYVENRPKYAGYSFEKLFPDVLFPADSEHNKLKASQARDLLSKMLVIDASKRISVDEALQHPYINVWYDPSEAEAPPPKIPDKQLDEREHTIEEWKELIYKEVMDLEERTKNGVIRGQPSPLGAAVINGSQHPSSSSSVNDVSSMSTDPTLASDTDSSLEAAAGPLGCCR
Chain of Aurora kinase A (O14965 whole entry): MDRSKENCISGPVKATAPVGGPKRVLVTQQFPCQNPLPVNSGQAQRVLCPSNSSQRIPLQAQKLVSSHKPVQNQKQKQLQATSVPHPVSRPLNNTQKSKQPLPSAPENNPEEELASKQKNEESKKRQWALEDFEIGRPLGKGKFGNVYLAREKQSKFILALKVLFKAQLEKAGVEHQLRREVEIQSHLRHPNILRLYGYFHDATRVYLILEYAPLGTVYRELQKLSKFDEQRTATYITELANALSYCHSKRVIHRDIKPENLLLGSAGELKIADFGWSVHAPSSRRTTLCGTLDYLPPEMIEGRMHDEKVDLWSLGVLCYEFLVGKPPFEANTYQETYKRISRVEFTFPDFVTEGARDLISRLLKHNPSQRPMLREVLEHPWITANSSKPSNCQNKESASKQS

CCc1cc(Nc2nccc(-c3c(-c4ccc(OC)c(C(=O)Nc5c(F)cccc5F)c4)nc4ccccn34)n2)c(OC)cc1N1CCC(N2CCN(S(C)(=O)=O)CC2)CC1
IC50 [1]: > 25 µM | IC50 [2]: 0.488 µM | IC50 [3]: 13 µM | IC50 at 72 h [4]: 0.068 µM | Activity [5]: 5% | IC50 (Aurora kinase A): 0.159 µM | Activity (NCI-H929): 79% | inhibition [6]: 0% | inhibition [7]: 11% | IC50 [8]: > 10 µM | inhibition [9]: 22% | IC50 (EJM): > 30 µM | inhibition [10]: 0% | inhibition (COLO 205): Dose-Dependent Effect | IC50 (HN5): > 20 µM | Activity (MCF7): 11% | inhibition [11]: 10% | inhibition [12]: -8% | inhibition [13]: 25% | inhibition at 0.3 µM [14]: 0% | IC50 [15]: > 10 µM | inhibition [16]: 0% | IC50 [17]: > 10 µM | IC50 [18]: 0.016 µM | IC50 (LNCaP): > 20 µM | inhibition [19]: 37%
